From ChEMBL document CHEMBL1208677, “Synthesis and antitumor activity of liquiritigenin thiosemicarbazone derivatives” (Eur J Med Chem, 2010)
pIC50: −log10 of the molar value.

Experiments:
[1] = tested on: HCT-116; test: Cytotoxicity against human HCT116 cells after 72 hrs by MTT assay; assay type: functional, cell-based; settings: HCT-116, 72 h
Outline: (§1)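 Cells in RPMI-1640 were exposed to compound for 72 h, then given MTT and incubated a further 4 h at 37 °C. Formazan was dissolved in DMSO and absorbance read at 570 and 630 nm. Triplicate wells per point across three independent experiments. IC50 (50% inhibition of viability) was taken from concentration-response curves by linear regression, as the mean of three determinations.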

[2] = tested on: HeLa; test: Cytotoxicity against human HeLa cells after 72 hrs by MTT assay; assay type: functional, cell-based; outline: as §1
[3] = tested on: SGC-7901 (human); test: Cytotoxicity against human SGC7901 cells after 72 hrs by MTT assay; settings: SGC-7901, 72 h
[4] = tested on: K562; test: Cytotoxicity against human K562 cells after 72 hrs by MTT assay; assay type: functional, cell-based; settings: K562, 72 h; outline: as §1
[5] = tested on: DU-145 (human); test: Cytotoxicity against human DU145 cells after 72 hrs by MTT assay; settings: DU-145, 72 h

Compound | pIC50 [1] | pIC50 [2] | pIC50 [3] | pIC50 [4] | pIC50 [5]
CN1CCN(C(=S)N/N=C2\CC(c3ccc(O)cc3)Oc3cc(O)ccc32)CC1 (stereo not given) | 4.22 | 4.18 | 4.01 | 4.64 | 5.00
Oc1ccc(C2C/C(=N\NC(=S)N3CCOCC3)c3ccc(O)cc3O2)cc1 (stereo not given) | 4.20 | 4.12 | 4.07 | 4.53 | 4.28
CC(C)NC(=S)N/N=C1\CC(c2ccc(O)cc2)Oc2cc(O)ccc21 (stereo not given) | 4.42 | 4.17 | 4.22 | 4.67 | 4.45
O=c1[nH]cc(F)c(=O)[nH]1 [FLUOROURACIL] | 5.71 | 5.01 | 5.66 | 4.34 | 5.53
O=C1C[C@@H](c2ccc(O)cc2)Oc2cc(O)ccc21 [LIQUIRTIGENIN] | 4.43 | < 4.00 | < 4.00 | < 4.00 | 4.03
CCCNC(=S)N/N=C1\CC(c2ccc(O)cc2)Oc2cc(O)ccc21 (stereo not given) | 4.27 | 4.40 | 4.13 | 4.51 | 4.51
CC(C)(C)NC(=S)N/N=C1\CC(c2ccc(O)cc2)Oc2cc(O)ccc21 (stereo not given) | 4.59 | 4.30 | 4.37 | 5.05 | 4.51
Oc1ccc(C2C/C(=N\NC(=S)N3CCCC3)c3ccc(O)cc3O2)cc1 (stereo not given) | 4.28 | 4.19 | 4.29 | 4.76 | 4.43
CCCN(CCC)C(=S)N/N=C1\CC(c2ccc(O)cc2)Oc2cc(O)ccc21 (stereo not given) | 4.38 | 4.12 | 4.21 | 4.91 | 4.49
CCCCNC(=S)N/N=C1\CC(c2ccc(O)cc2)Oc2cc(O)ccc21 (stereo not given) | 4.31 | < 4.00 | 4.24 | 4.77 | 4.29
Oc1ccc(C2C/C(=N\NC(=S)N3CCCCC3)c3ccc(O)cc3O2)cc1 (stereo not given) | 4.29 | 4.13 | 4.26 | 4.86 | 4.40
Oc1ccc(C2C/C(=N\NC(=S)N3CCNCC3)c3ccc(O)cc3O2)cc1 (stereo not given) | 4.10 | < 4.00 | < 4.00 | 4.58 | 4.65
